Laboratory results as given in ChEMBL document CHEMBL1132206, “Design, synthesis, and in vitro activity of catamphiphilic reverters of multidrug resistance: discovery of a selective, highly efficacious chemosensitizer with potency in the nanomolar range” (J Med Chem, 1999).
Calls of active or inactive are those of the source. The rule behind the calls is not given here.

Tests used:
Cavia porcellus [1] = species: Cavia porcellus; experiment: Percent inhibition of calcium-induced contraction on K+ depolarized guinea pig aortic strip.; assay type: functional, Aorta; parameters: concentration or dose not given beside the values
Cavia porcellus [2] = species: Cavia porcellus; experiment: Decrease in developed tension of the right atrium of guinea pig expressed as the negative chronotropy.; assay type: functional, Cardiac atrium; parameters: scale not given: the % may be the effect or the level left
Procedure, shortened: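 Spontaneously beating isolated guinea pig right atrium. Read-out is the fall in atrial rate at 5 × 10^-5 M (10^-5 M for some compounds), given as percent change from control (n = 7-8).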

K562 [3] = experiment: Potency that causes a half maximal increase in nuclear concentration of pirarubicin.; assay type: functional, Homo sapiens
Cavia porcellus [4] = species: Cavia porcellus; experiment: Potency expressed as EC50 for the negative inotropic activity.; assay type: functional
Cavia porcellus [5] = species: Cavia porcellus; experiment: Potency expressed as EC30 for the negative chronotropic activity; 'i' means Inactive; assay type: functional
Cavia porcellus [6] = species: Cavia porcellus; experiment: Potency expressed as IC50 for the vasorelaxant activity; 'i' means inactive.; assay type: functional
Cavia porcellus [7] = species: Cavia porcellus; experiment: Decrease in developed tension of the left atrium of guinea pig expressed as the negative inotropy.; assay type: functional, Cardiac atrium; parameters: concentration or dose not given beside the values
Procedure, shortened: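 Isolated guinea pig left atrium, electrically driven at 1 Hz. Read-out is the fall in developed tension at 5 × 10^-5 M, given as percent change from control (n = 5-6).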

K562 [8] = experiment: Percentage of the dead cells of K-562 cells was determined for the compound; assay type: ADME, cell-based; details: human
Procedure, shortened: (§1)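 Doxorubicin-resistant K 562 cells were exposed to compound at 1 µM, and viability was scored by trypan blue exclusion. Dead cells above 20% counted as toxic.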

K562 [9] = experiment: The efficacy in reverting MDR was evaluated on human erythroleukemia K-562 cell line; assay type: functional
Procedure, shortened: (§2)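 Doxorubicin-resistant and sensitive K 562 cells in exponential growth were used in pH 7.25 HEPES buffer at 37 °C in quartz cuvettes. Pirarubicin uptake was followed as the fall in fluorescence at 590 nm (ex 480 nm). Steady-state nuclear pirarubicin was measured across a range of inhibitor concentrations. α = (CnRi − CnRo)/(CnS − CnRo); αmax is the maximal α, and [i]0.5 is the concentration giving α = 0.5 (mean ± SEM).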

Cavia porcellus [10] = species: Cavia porcellus; experiment: Decrease in atrial rate of the right atrium of guinea pig expressed as the negative chronotropy.; parameters: concentration or dose not given beside the values
Cavia porcellus [11] = species: Cavia porcellus; experiment: Potency expressed as EC30 for the negative chronotropic activity.; assay type: functional
Cavia porcellus [12] = species: Cavia porcellus; experiment: Potency expressed as IC50 for the vasorelaxant activity.; assay type: functional
Cavia porcellus [13] = species: Cavia porcellus; experiment: Potency expressed as IC50 for the vasorelaxant activity; assay type: functional
Cavia porcellus [14] = species: Cavia porcellus; experiment: Potency expressed as EC50 for the negative inotropic activity; 'i' means Inactive; assay type: functional
Cavia porcellus [15] = species: Cavia porcellus; experiment: Potency expressed as EC30 for the negative chronotropic activity; assay type: functional
K562 [16] = experiment: Potency that causes half maximal increase in nuclear concentration of pirarubicin; 'i' means Inactive; assay type: functional, cell-based; details: Homo sapiens; procedure, shortened: as §2
K562 [17] = experiment: The efficacy in reverting MDR was evaluated on erythroleukemia K-562 cell line.; assay type: functional, Homo sapiens; procedure, shortened: as §2
K562 [18] = experiment: percentage of the dead cells of K-562 cells was determined for the concentration of 1 uM of the compound.; assay type: ADME, cell-based; details: human, k562, 1 µM; procedure, shortened: as §1

SMILES	EC50 (Cavia porcellus [4]) [nM]	IC50 (Cavia porcellus [6])	Dead cells (K562 [8]) [%]	IC50 (Cavia porcellus [12]) [nM]	IC50 (Cavia porcellus [13]) [nM]	EC50 (Cavia porcellus [14])	Dead cells (K562 [18]) [%]	Activity (Cavia porcellus [1]) [%]	Activity (Cavia porcellus [2]) [%]	Potency (K562 [3]) [nM]	EC30 (Cavia porcellus [5])	Activity (Cavia porcellus [7]) [%]	Alpha max (K562 [9])	Activity (Cavia porcellus [10]) [%]	EC30 (Cavia porcellus [11]) [nM]	EC30 (Cavia porcellus [15]) [nM]	Potency (K562 [16])	Alpha max (K562 [17])
COc1ccc(C(C#N)(CCCN(C)Cc2c3ccccc3cc3ccccc23)C(C)C)cc1OC.Cl (configuration not stated)	650	Inactive	3					9	19	2500	inactive	85	0.5					
COc1ccc(C(C#N)(CC#CCN(C)CC23CC4CC(CC(C4)C2)C3)C(C)C)cc1OC.Cl (configuration not stated)	1160		0	3420				65		1300		77	0.8	92	240			
COc1ccc(C(C#N)(CC#CCNCC(c2ccccc2)c2ccccc2)C(C)C)cc1OC.Cl (configuration not stated)	1060		20	4120				54		100		61	0.7	67	830			
C=CCNc1nc(NCC=C)nc(N2CCC(NCCCC(C#N)(c3ccc(OC)c(OC)c3)C(C)C)CC2)n1.Cl (configuration not stated)			0	3450		Not Active		62		1600		39	0.9	87	1750			
COc1ccc(C(C#N)(CCCNC2c3ccccc3-c3ccccc32)C(C)C)cc1OC.Cl (configuration not stated)		Inactive	0			Not Active		46		250		33	0.8	74	650			
COc1ccc(C(C#N)(CCCN(C)C2c3ccccc3-c3ccccc32)C(C)C)cc1OC.Cl (configuration not stated)		Inactive	0			Not Active		15		1000	inactive	36	0.8	26				

Further lines, with some results ahead:

EC50 (Cavia porcellus [4]) [nM]	IC50 (Cavia porcellus [6])	Dead cells (K562 [8]) [%]	IC50 (Cavia porcellus [12]) [nM]	IC50 (Cavia porcellus [13]) [nM]	EC50 (Cavia porcellus [14])	Dead cells (K562 [18]) [%]	SMILES	Activity (Cavia porcellus [1]) [%]	Activity (Cavia porcellus [2]) [%]	Potency (K562 [3]) [nM]	EC30 (Cavia porcellus [5])	Activity (Cavia porcellus [7]) [%]	Alpha max (K562 [9])	Activity (Cavia porcellus [10]) [%]	EC30 (Cavia porcellus [11]) [nM]	EC30 (Cavia porcellus [15]) [nM]	Potency (K562 [16])	Alpha max (K562 [17])
		0		7150	Not Active		COc1ccc(C(C#N)(CCCNC23CC4CC(CC(C4)C2)C3)C(C)C)cc1OC.Cl (configuration not stated)	81		2000		45	0.7	80		1700		
3990			3800				COc1ccc(C(C#N)(CCCN(C)C23CC4CC(CC(C4)C2)C3)C(C)C)cc1OC.Cl (configuration not stated)	65				80		81	910		inactive	
1030		0	3490				Cl.N#CC(CCCNC12CC3CC(CC(C3)C1)C2)(c1ccccc1)c1ccccc1	55		500		80	0.8	69	1260			
	Inactive				Not Active	20	Cl.N#CC(CCCNCc1c2ccccc2cc2ccccc12)(c1ccccc1)c1ccccc1	6		500		48		67	660			0.7
890	Inactive					0	CN(CCCC(C#N)(c1ccccc1)c1ccccc1)Cc1c2ccccc2cc2ccccc12.Cl	10		2100	inactive	70		22				0.8
